Tests used:
[1] = type: in vivo; settings: rat; for CSF AUC0–7 / CSF Cmax / Brain AUC0–7 / Brain Cmax: after BIA 10–2474 (1) 10 mg/kg p.o.; for Plasma AUC0–7: after BIA 10–2474 (1) 10 mg/kg p.o. in 0.5% methylcellulose; for Brain AUC0–7 / Brain Cmax: not corrected for binding to tissues
Summary of the method: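 Rats were dosed orally at 10 mg/kg in 0.5% methylcellulose. The parent compound and its metabolites were quantified in plasma, brain and CSF. Cmax and AUC0–7 were derived for each analyte.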

[2] = system: ALDHs; experiment: ABPP reactivity with ALDHs in human cells; type: cell-based; settings: N-methyl compounds
[3] = molecular target: T1, ALDH2 (Homo sapiens, UniProt P05091); experiment: LC-MS characterisation of the adduct with ALDH2 from treated HEK293T cells; type: cell-based; settings: HEK293T cells expressing FLAG-tagged WT-ALDH2, 10 µM, 1 h; LC-MS-based proteomics
T1 sequence (P05091 18-517): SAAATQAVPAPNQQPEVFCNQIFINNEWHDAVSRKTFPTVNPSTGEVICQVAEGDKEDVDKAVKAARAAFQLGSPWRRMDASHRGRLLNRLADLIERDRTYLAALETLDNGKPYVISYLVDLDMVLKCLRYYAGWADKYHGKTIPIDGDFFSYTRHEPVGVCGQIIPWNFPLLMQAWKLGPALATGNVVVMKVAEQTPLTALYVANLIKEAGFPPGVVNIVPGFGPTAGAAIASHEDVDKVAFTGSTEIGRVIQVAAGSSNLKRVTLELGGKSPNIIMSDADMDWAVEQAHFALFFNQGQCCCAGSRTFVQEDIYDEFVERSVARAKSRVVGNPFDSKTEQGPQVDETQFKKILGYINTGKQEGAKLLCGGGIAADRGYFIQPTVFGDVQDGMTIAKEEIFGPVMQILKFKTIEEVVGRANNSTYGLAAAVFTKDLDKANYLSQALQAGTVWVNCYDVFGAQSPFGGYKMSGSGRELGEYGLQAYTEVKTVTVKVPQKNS

[4] = molecular target: T1, ALDH2; experiment: isoTOP-ABPP cysteine reactivity in SW620 cells: ALDH2; type: cell-based; settings: 10 µM, 1 h
Summary of the method: (§1)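 SW620 cells were treated with test compound (10 μM, 1 h; light) or DMSO (heavy). Cysteine reactivity was then profiled globally by isoTOP-ABPP using an alkynylated iodoacetamide probe (IA-alkyne). Heavy/light ratios for quantified cysteines were averaged across four independent biological replicates.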

[5] = molecular target: ALDH9A1 (Homo sapiens, UniProt P49189); experiment: isoTOP-ABPP cysteine reactivity in SW620 cells: ALDH9A1; type: cell-based; settings: 10 µM, 1 h
ALDH9A1, sequence (P49189 whole entry): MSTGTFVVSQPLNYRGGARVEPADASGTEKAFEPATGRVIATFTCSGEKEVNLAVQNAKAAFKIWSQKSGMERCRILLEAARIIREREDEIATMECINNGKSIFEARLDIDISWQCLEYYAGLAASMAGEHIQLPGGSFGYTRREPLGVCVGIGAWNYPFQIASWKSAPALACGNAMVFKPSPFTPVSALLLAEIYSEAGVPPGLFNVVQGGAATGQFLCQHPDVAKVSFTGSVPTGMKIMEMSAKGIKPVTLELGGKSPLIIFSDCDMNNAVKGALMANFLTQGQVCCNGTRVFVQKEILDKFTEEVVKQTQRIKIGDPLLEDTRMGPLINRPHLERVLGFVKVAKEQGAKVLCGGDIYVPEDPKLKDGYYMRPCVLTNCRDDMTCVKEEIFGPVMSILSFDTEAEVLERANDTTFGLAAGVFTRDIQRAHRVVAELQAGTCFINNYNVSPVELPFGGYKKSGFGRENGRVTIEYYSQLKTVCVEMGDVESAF
Summary of the method: as §1

[6] = molecular target: T1, ALDH2; experiment: Quantitative MS-based CC-ABPP and Western blot in CCF-STTG1 cells: ALDH2; type: cell-based; settings: pre-treatment 10 µM, 1 h, then corresponding probe 7 or 8
Summary of the method: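 CCF-STTG1 cells were grown in isotopically heavy or light amino-acid media. Cells received DMSO (heavy) or test compound (light; 10 μM, 1 h), followed by the corresponding clickable probe (1 μM, 1 h). Heavy/light protein ratios were averaged from quantified peptides across two independent biological replicates. Streptavidin-enriched fractions, with or without parent pretreatment, were immunoblotted with anti-ALDH2.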

[7] = system: ~50–55 kDa protein; experiment: Gel-based CC-ABPP in CCF-STTG1 human astrocytoma cells; type: cell-based; settings: pre-treatment 10 µM, 1 h, then probes 7 and 8
Summary of the method: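 CCF-STTG1 human astrocytoma cells were pretreated in situ with DMSO or the parent test compound (10 μM, 1 h), then given the matching alkyne probe (1 μM, 1 h). Probe-labelled proteins were conjugated by CuAAC to a rhodamine-azide reporter, resolved by SDS-PAGE and detected by in-gel fluorescence scanning.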

[8] = molecular target: T2, ALDH5A1 (Homo sapiens, UniProt P51649); experiment: isoTOP-ABPP cysteine reactivity in SW620 cells: ALDH5A1; type: cell-based; settings: 10 µM, 1 h, Table S2
T2 sequence (P51649 48-535): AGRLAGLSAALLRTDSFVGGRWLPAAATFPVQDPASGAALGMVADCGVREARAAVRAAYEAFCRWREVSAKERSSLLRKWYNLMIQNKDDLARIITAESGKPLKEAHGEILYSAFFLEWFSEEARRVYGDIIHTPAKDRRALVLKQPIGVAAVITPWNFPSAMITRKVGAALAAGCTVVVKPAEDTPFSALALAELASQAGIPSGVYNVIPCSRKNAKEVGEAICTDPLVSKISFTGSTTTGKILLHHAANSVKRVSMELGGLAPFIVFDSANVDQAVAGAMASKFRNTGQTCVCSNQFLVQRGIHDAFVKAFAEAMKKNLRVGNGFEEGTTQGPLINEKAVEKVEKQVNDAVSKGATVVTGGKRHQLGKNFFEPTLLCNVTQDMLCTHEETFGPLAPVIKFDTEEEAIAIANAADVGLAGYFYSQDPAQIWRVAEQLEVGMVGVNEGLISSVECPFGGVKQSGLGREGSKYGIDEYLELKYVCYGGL
Summary of the method: as §1

Row | Compound | CSF AUC0–7 [1] | CSF Cmax [1] | Plasma AUC0–7 [1] | Brain AUC0–7 [1] | Brain Cmax [1] | Reaction with ALDHs [2] | Adduct with C319 on ALDH2 [3] | IA-alkyne reactivity of C319 of ALDH2 [4] | IA-alkyne reactivity of other cysteine (C386) of ALDH2 [4] | IA-alkyne reactivity of C288 of ALDH9A1 [5] | Blockade of probe enrichment of ALDH2 (Western blotting) [6] | Blockade of probe labelling of ~50–55 kDa protein [7] | IA-alkyne reactivity of C340 of ALDH5A1 [8]
1 | CN(C(=O)n1cnc(-c2ccc[n+]([O-])c2)c1)C1CCCCC1 [BIA 10–2474 (1)] | 4000 ng·h/mL | 1300 ng/mL | 13800 ng·h/mL | 2480 ng·h/mL | 939 ng/mL | fail to react |  |  |  |  |  |  | 
2 | CN(C(=O)n1cnc(-c2cccnc2)c1)C1CCCCC1 [compound 2] | 113 ng·h/mL | 36.2 ng/mL | 306 ng·h/mL | 185 ng·h/mL | 252 ng/mL |  |  |  |  |  |  |  | 
3 | O=C(NC1CCCCC1)n1cnc(-c2ccc[n+]([O-])c2)c1 [compound 3] | 15.6 ng·h/mL | 5.03 ng/mL | 323 ng·h/mL | 11.8 ng·h/mL | 4.57 ng/mL |  | S-thiocarbamate adduct | blocked | unperturbed | blocked | blockade | blocked | unchanged

Reference: paper PMC6383364 (ACS chemical biology, 2019)
